From PubChem
hK5 inh = kallikrein 5 (human) inhibition; Q9Y337; recombinant hK5, fluorogenic AMC substrate cleavage; inhibition, % at 5 µM; 210,000 tested, 0.59% active;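 active means inhibition of 40% or more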;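 further: 0% = enzyme controls without compound and 100% = no-enzyme blanks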
Hep lipid drop = hepatic lipid droplet formation modulation; AML12 mouse hepatocytes, oleate lipid droplets, BODIPY imaging; inhibition, % at 6.5 µM; 240,000 tested, 0.4% active;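 active means lipid droplet intensity inhibited by at least 50%, with more than 500 cells counted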
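System: AML12 hepatocytes (mouse). Probe or stimulus: oleic acid at 100 µM to induce lipid droplet formation. Times: overnight treatment with compound plus oleate. Detection: Image-based BODIPY and DAPI two-channel analysis. Evaluation: percent inhibition of filter-corrected integrated lipid droplet intensity per well.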
FXIa inh 1536 = inhibitors of human coagulation factor XIa; purified FXIa, Boc-Glu-Ala-Arg-AMC fluorogenic substrate; inhibition, % at 5 µM; 220,000 tested, 0.14% active;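 active means inhibition of at least 40%; inactive means inhibition below 40%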;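 further: fluorescence of freed AMC excited at 355 nm; 0% = enzyme without compound and 100% = no enzyme blank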
Calb biofilm kill = mixture kills Candida albicans biofilm cells | C. albicans biofilm persisters + clotrimazole, fluorescence viability; primary screen in compound mixtures of four per well | inhibition, % at 7.6 µM | 120,000 tested, 0.02% active;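 active means inhibition above 30.3% in the primary screen of four-compound pools, then above 30% when the compound was retested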;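 further: compounds exposed to preformed 24 h biofilms for 48 h; 0% = untreated biofilm control and 100% = clotrimazole plus chlorhexidine kill blank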
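Assay system: C. albicans biofilms / Medium: RPMI/MOPS medium, pH 7.0 / Schedule: biofilm formation 24 h, compound exposure 48 h, 37 °C / Measured by: Alamar Blue fluorescence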
Thrombin inh = inhibitors of human thrombin; 220,000 tested, 0.26% active; alpha-thrombin, Boc-VPR-AMC fluorogenic substrate cleavage; inhibition, % at 5 µM;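 active means inhibition at or above 40%; inactive means inhibition below 40%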;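 further: 0% = enzyme with no compound and 100% = wells without enzyme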
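signal = AMC fluorescence, 355/460 nm | material = human alpha-thrombin enzyme | control set = enzyme without compound as high, wells lacking enzyme as low | times = reaction at room temperature | read-out basis = percent inhibition scaled between no-compound controls and no-enzyme blanks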
FXIIa inh = inhibitors of human coagulation factor XIIa; 220,000 tested, 0.3% active; purified FXIIa, Boc-QGR-AMC fluorogenic substrate, 2 h; inhibition, % at 5 µM; P00748; in the data active means inhibition above about 40%;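 further: 0% = enzyme with no compound and 100% = blank without enzyme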
Target sequence (P00748 20-372 limits assumed): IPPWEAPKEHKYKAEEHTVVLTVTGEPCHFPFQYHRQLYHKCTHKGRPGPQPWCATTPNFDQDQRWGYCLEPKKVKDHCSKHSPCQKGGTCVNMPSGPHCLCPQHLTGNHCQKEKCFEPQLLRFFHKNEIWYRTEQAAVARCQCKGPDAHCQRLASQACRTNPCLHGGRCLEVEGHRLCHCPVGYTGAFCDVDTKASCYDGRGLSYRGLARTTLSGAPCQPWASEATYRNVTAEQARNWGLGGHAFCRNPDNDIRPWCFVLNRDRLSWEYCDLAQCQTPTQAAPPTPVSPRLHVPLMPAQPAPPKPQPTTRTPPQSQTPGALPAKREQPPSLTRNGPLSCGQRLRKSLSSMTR
Target sequence (P00748 373-615 limits assumed): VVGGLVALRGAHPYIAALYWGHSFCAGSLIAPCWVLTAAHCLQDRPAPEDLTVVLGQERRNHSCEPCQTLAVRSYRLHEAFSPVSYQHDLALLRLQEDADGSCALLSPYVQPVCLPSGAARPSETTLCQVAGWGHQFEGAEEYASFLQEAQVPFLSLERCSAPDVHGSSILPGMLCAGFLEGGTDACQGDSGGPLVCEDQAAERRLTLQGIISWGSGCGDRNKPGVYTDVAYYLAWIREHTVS
Starred values were filed as active, the others as inactive. Most compounds without a hit are left out; they make up all but 1.1% or so of the library.

`O=C1c2oc3ccccc3c(=O)c2C(c2cccc(F)c2)N1CCCO` (stereo not drawn) gave hK5 inh -3, FXIa inh 1536 -7, Thrombin inh -2 and FXIIa inh 51*.
`COCCCn1cc(C(=O)c2ccccc2OCC(=O)Nc2cccc(F)c2)cc(C#N)c1=O` gave hK5 inh -4, Hep lipid drop 12, FXIa inh 1536 -6, Calb biofilm kill 12, Thrombin inh 10 and FXIIa inh 2.
For NS(=O)(=O)c1ccc(N=Nc2c(O)ccc3ccccc23)cc1 the results were hK5 inh 3, Hep lipid drop 14, FXIa inh 1536 1, Calb biofilm kill 18, Thrombin inh 2 and FXIIa inh 9.
For CCOC(=O)N1CCN(C(=O)c2ccccc2NC(=O)c2ccc(F)cc2)CC1 the results were hK5 inh 58*, Hep lipid drop 10, FXIa inh 1536 11, Calb biofilm kill 6, Thrombin inh 27 and FXIIa inh 13.
`O=C(Cc1ccccc1)NN1C(=O)c2ccccc2C1=O` gave hK5 inh -1, Hep lipid drop 7, FXIa inh 1536 1, Calb biofilm kill 9, Thrombin inh -10 and FXIIa inh 7.
`CCN1/C(=C/c2ccc3cc(C)cc(C)c3[n+]2CC)Sc2cc(C)ccc21` gave hK5 inh 4, Hep lipid drop -56, FXIa inh 1536 -1, Calb biofilm kill 12, Thrombin inh -3 and FXIIa inh 7.
For COc1ccc(/C=C2/SC(=S)N(n3c(C)ccc3C)C2=O)cc1 the results were hK5 inh -14, Hep lipid drop -6, FXIa inh 1536 1, Thrombin inh -8 and FXIIa inh 84*.
`COc1cc(CN2CCC(n3nccc3NC(=O)CCCc3ccccc3)CC2)ccc1F` gave Hep lipid drop -5.
For COc1cccc(/C=N\NC(=O)c2ccc(Cn3cc(Br)c([N+](=O)[O-])n3)o2)c1O the results were hK5 inh -4, Hep lipid drop -9, FXIa inh 1536 13, Calb biofilm kill 23, Thrombin inh -3 and FXIIa inh 12.
Screening Cc1ccc(NC(=O)CN2C(=O)S/C(=C\C(=O)Nc3ccc(Cl)cc3)C2=O)cc1 returned hK5 inh 45*, Hep lipid drop 3, FXIa inh 1536 4, Calb biofilm kill 5, Thrombin inh 10 and FXIIa inh 4.
COc1cc(C(=O)N/C(=C\c2cn(C)c3ccccc23)C(=O)NCCN2CCOCC2)cc(OC)c1OC was read as Hep lipid drop -77.
For COc1cccc(Cn2cnc3c(N)c(C)c(C)cc32)c1 the results were hK5 inh 0, Hep lipid drop -1, FXIa inh 1536 -2, Calb biofilm kill 29, Thrombin inh -9 and FXIIa inh 7.
`COc1ccccc1N1CCN(C(=O)c2cc3c(=O)n4cccc(C)c4nc3s2)CC1` gave Hep lipid drop 5.
`CCOC(=O)c1c(NC(=O)CSc2nc3ccccc3s2)sc(C(C)=O)c1C` gave hK5 inh 47*, FXIa inh 1536 9, Thrombin inh 5 and FXIIa inh 17.
For NS(=O)(=O)c1ccc(CCNC(=O)c2ccccc2-c2ccccc2)cc1 the results were Hep lipid drop -5.
Screening CCCN(CCC)CCCNC(=O)c1ccc2c(c1)N(CC)C(=O)c1ccccc1S2=O (stereo not drawn) returned hK5 inh 22, FXIa inh 1536 12, Thrombin inh 13 and FXIIa inh 24.
Screening Clc1ccc(-c2csc(N3CCOCC3)n2)cc1 returned hK5 inh 45*, Hep lipid drop 7, FXIa inh 1536 48*, Calb biofilm kill 10, Thrombin inh 24 and FXIIa inh 38.
For CCOC(=O)c1c(C)n(C)c2ccc(OC)c(NC(=O)CCN3CCC(Cc4ccccc4)CC3)c12 the results were hK5 inh 23, Hep lipid drop 19, FXIa inh 1536 52*, Calb biofilm kill 16, Thrombin inh 9 and FXIIa inh 27.
`CCC(C)[C@H](NC(=O)Nc1ccc(C(C)=O)cc1)C(=O)OC` (stereo partly drawn) gave hK5 inh 2, FXIa inh 1536 24, Thrombin inh 1 and FXIIa inh 44*.
For Cc1cccc(Cn2cnc3c(NS(C)(=O)=O)c(C)c(C)cc32)c1 the results were hK5 inh 57*, FXIa inh 1536 0, Thrombin inh 1 and FXIIa inh 13.
`COc1ccc(S(=O)(=O)N2CCCC2C(=O)NCc2cccs2)cc1` (stereo not drawn) gave hK5 inh 48*, FXIa inh 1536 12, Thrombin inh 18 and FXIIa inh -2.
Screening CCOc1cc(S(=O)(=O)NCc2ccc(OC)cc2)c(OCC)cc1-n1cnnn1 returned hK5 inh 46*, Hep lipid drop 8, FXIa inh 1536 18, Thrombin inh 69* and FXIIa inh 20.
`COc1ccc(N(C(=O)c2ccco2)S(=O)(=O)c2ccc(F)cc2)cc1` gave hK5 inh 0, Hep lipid drop -6, FXIa inh 1536 9, Calb biofilm kill 3, Thrombin inh 42* and FXIIa inh 14.
COc1ccccc1CNC(=O)CN1CCN(c2ccc(C(C)=O)cc2)CC1 was read as Hep lipid drop -36.
Screening CCOc1ccc(NC(=O)Cn2cncc2-c2ccc([N+](=O)[O-])cc2)cc1 returned hK5 inh 41*, Hep lipid drop 11, FXIa inh 1536 10, Calb biofilm kill 9, Thrombin inh 9 and FXIIa inh 30.
Screening O=C(CCl)Nc1ccccc1C(=O)Nc1ccc2c(c1)OCO2 returned hK5 inh 42*, Hep lipid drop -22, FXIa inh 1536 28, Calb biofilm kill 5, Thrombin inh 16 and FXIIa inh 25.
Screening Nc1[nH]n(-c2ccccc2)c(=O)c1N=Nc1ccccc1 returned hK5 inh 0, Hep lipid drop 11, FXIa inh 1536 1, Calb biofilm kill 9, Thrombin inh 3 and FXIIa inh 10.
For CCOc1ccccc1NC(=O)CN1C(=O)COc2ccc(Cl)cc21 the results were hK5 inh 43*, FXIa inh 1536 17, Thrombin inh 29 and FXIIa inh 19.
CCCN1C(=S)c2ccccc2C1c1ccccc1 (stereo not drawn) was read as Hep lipid drop -13.
Screening CCOCCCNc1nc2c(C)cccn2c(=O)c1/C=C1\SC(=S)N(C(C)CC)C1=O (stereo not drawn) returned hK5 inh 17, Hep lipid drop 86*, FXIa inh 1536 -6, Calb biofilm kill 19, Thrombin inh 2 and FXIIa inh 12.
Screening CCN(CC)CCCNCC(=O)Nc1ccc2c(c1)CCC2 returned hK5 inh 0, Hep lipid drop 14, FXIa inh 1536 -2, Calb biofilm kill 1, Thrombin inh 1 and FXIIa inh 3.
For CCc1cc2c(cc3c(=O)n(CC(=O)NCCCN4CCCCCC4)nc(CC)n32)s1 the results were Hep lipid drop -5.
`CCCn1c(C(O)c2cc(OC)c(OC)c(OC)c2)nc2ccccc21` (stereo not drawn) gave Hep lipid drop -28.
